Assay results as given in ChEMBL document CHEMBL1255474, “Impact of different carbapenems and regimens of administration on resistance emergence for three isogenic Pseudomonas aeruginosa strains with differing mechanisms of resistance” (2010).
Values after ≈ are worked out from the molar mass of the structure shown. Active and inactive are the calls of the source. No cut-off for these calls is given here.

Tests used:
Pseudomonas aeruginosa [1] = assay: Antimicrobial activity against Pseudomonas aeruginosa PAO1 expressing derepressed chromosomal AmpC mutant by broth macrodilution method; type: functional
Pseudomonas aeruginosa [2] = assay: Antimicrobial activity against wild type Pseudomonas aeruginosa PAO1 in hollow fiber system based pharmacokinetic-pharmacodynamic model assessed as reduction in bacterial count at 1 g administered at 4 hrs infusion regimen every 8 hrs by time-kill assay; type: functional
Method in brief: (§1)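 Hollow-fiber PK/PD model at 35°C, humidified. 15 ml late-log Mueller-Hinton II culture (circa 1 × 10^8 CFU/ml) per cartridge. Drug injected into the central reservoir by 0.5–4 h infusion every 6 or 8 h, run for 10 days. Samples taken at 0, 0.17, 1, 2, 3, 4, 6, 8 and 10 days, centrifuged and resuspended in saline to limit carryover. Counted on drug-free Mueller-Hinton II agar after 24 h at 35°C. Cell kill taken from counts at 24 h of exposure.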

Pseudomonas aeruginosa [3] = assay: Antimicrobial activity against wild type Pseudomonas aeruginosa PAO1 by broth macrodilution method; type: functional
Pseudomonas aeruginosa [4] = assay: Antimicrobial activity against wild type Pseudomonas aeruginosa PAO1 in hollow fiber system based pharmacokinetic-pharmacodynamic model assessed as reduction in bacterial count at 500 mg administered at 4 hrs infusion regimen every 8 hrs by time-kill assay; type: functional; method in brief: as §1
Pseudomonas aeruginosa [5] = assay: Antimicrobial activity against oprD-deficient Pseudomonas aeruginosa PAO1 in hollow fiber system based pharmacokinetic-pharmacodynamic model assessed as reduction in bacterial count at 1 g administered at 1 hr infusion regimen every 8 hrs by time-kill assay; type: functional; method in brief: as §1
Pseudomonas aeruginosa [6] = assay: Antimicrobial activity against oprD-deficient Pseudomonas aeruginosa PAO1 in hollow fiber system based pharmacokinetic-pharmacodynamic model assessed as reduction in bacterial count at 1 g administered at 4 hrs infusion regimen by time-kill assay; type: functional; method in brief: as §1
Pseudomonas aeruginosa [7] = assay: Antimicrobial activity against oprD-deficient Pseudomonas aeruginosa PAO1 by broth macrodilution method; type: functional
Pseudomonas aeruginosa [8] = assay: Antimicrobial activity against oprD-deficient Pseudomonas aeruginosa PAO1 in hollow fiber system based pharmacokinetic-pharmacodynamic model assessed as reduction in bacterial count at 500 mg administered at 1 hr infusion regimen every 8 hrs by time-kill assay; type: functional; method in brief: as §1
Pseudomonas aeruginosa [9] = assay: Antimicrobial activity against wild type Pseudomonas aeruginosa PAO1 in hollow fiber system based pharmacokinetic-pharmacodynamic model assessed as reduction in bacterial count at 500 mg administered at 1 hr infusion regimen every 8 hrs by time-kill assay; type: functional; method in brief: as §1
Pseudomonas aeruginosa [10] = assay: Antimicrobial activity against oprD-deficient Pseudomonas aeruginosa PAO1 in hollow fiber system based pharmacokinetic-pharmacodynamic model assessed as reduction in bacterial count at 1 g administered at 4 hrs infusion regimen every 8 hrs by time-kill assay; type: functional, organism-based; method in brief: as §1

With `C[C@@H](O)[C@H]1C(=O)N2C(C(=O)O)=C(S[C@@H]3CN[C@H](CNS(N)(=O)=O)C3)[C@H](C)[C@H]12` [DORIPENEM] the MIC (Pseudomonas aeruginosa [1]) was 2 µg/mL (≈ 4.76 µM), the log10CFU/ml (Pseudomonas aeruginosa [2]) was 5.4 and the MIC (Pseudomonas aeruginosa [3]) was 1 µg/mL (≈ 2.38 µM). The log10CFU/ml (Pseudomonas aeruginosa [4]) was 4.07, the log10CFU/ml (Pseudomonas aeruginosa [5]) was 3.47 and the log10CFU/ml (Pseudomonas aeruginosa [6]) was 4.24. For the same molecule, the MIC (Pseudomonas aeruginosa [7]) was 2 µg/mL (≈ 4.76 µM), the log10CFU/ml (Pseudomonas aeruginosa [8]) was 3.12 and the log10CFU/ml (Pseudomonas aeruginosa [9]) was 3.71. The Activity (Pseudomonas aeruginosa [10]) was “Active”.

Molecule `C[C@@H](O)[C@H]1C(=O)N2C(C(=O)O)=C(SCCNC=N)C[C@H]12` [IMIPENEM ANHYDROUS] has an MIC (Pseudomonas aeruginosa [1]) of 2 µg/mL (≈ 6.68 µM), an MIC (Pseudomonas aeruginosa [3]) of 2 µg/mL (≈ 6.68 µM) and an MIC (Pseudomonas aeruginosa [7]) of 16 µg/mL (≈ 53.4 µM).
